How the values were obtained:
[1] = Inhibition of [3H]-Ro- 5-4864 binding to Peripheral Benzodiazepine Receptor of rat brain (255 mg protein)
[2] = Inhibition of [3H]-Ro- 5-4864 binding to Peripheral Benzodiazepine Receptor of rat kidney (62 mg protein)
[3] = Inhibition of [3H]-PK 11195 binding to Peripheral Benzodiazepine Receptor of rat kidney tissue (50 mg protein)
[4] = Inhibition of [3H]-PK 11195 binding to Peripheral Benzodiazepine Receptor of rat brain tissue (263 mg protein)
[5] = Inhibition of [3H]-PK 11195 binding to Peripheral Benzodiazepine Receptor of rat kidney tissue (22 mg protein)
Procedure, shortened: (§1)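 Kidneys from male Sprague-Dawley rats (150-200 g), decapitated, were decapsulated, minced, and homogenized in ice-cold 50 mM potassium phosphate (pH 7.0). The homogenate was spun at 23000 g for 20 min at 4 °C and the pellet resuspended. Tritiated radioligand was used at 1 nM against six inhibitor concentrations in triplicate. IC50 and pseudo Hill coefficient are given as means of two experiments.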

[6] = Inhibition of [3H]-Ro- 5-4864 binding to Peripheral Benzodiazepine Receptor of rat kidney (110 mg protein)
Procedure, shortened: as §1

[7] = Inhibition of [3H]-Ro- 5-4864 binding to Peripheral Benzodiazepine Receptor of rat kidney (22 mg protein)
Procedure, shortened: as §1

[8] = Inhibition of [3H]-PK 11195 binding to Peripheral Benzodiazepine Receptor of rat brain tissue (110 mg protein)
Procedure, shortened: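 Brain membrane binding used 1 nM tritiated radioligand, with six inhibitor concentrations each run in triplicate. Protein per assay was as specified. IC50 in nmol/L and pseudo Hill coefficient are reported as means of two independent experiments.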

[9] = Inhibition of [3H]-PK 11195 binding to Peripheral Benzodiazepine Receptor of rat kidney tissue (110 mg protein)
Procedure, shortened: as §1

Compound | IC50 [1] | IC50 [2] | IC50 [3] | IC50 [4] | IC50 [5] | IC50 [6] | IC50 [7] | IC50 [8] | IC50 [9]
O=C1CN=C(c2ccc(Cl)cc2)c2cc(Cl)ccc2N1CCN=C=S | 2.1 nM l-1 | 1.2 nM l-1 | 1.2 nM l-1 | 2.1 nM l-1 | – | – | – | – | –
CCC(C)N(CCN=C=S)C(=O)c1cc2ccccc2c(-c2ccccc2Cl)n1 (racemic) | 3 nM l-1 | 2 nM l-1 | 2.9 nM l-1 | 15 nM l-1 | – | – | – | – | –
CCC(C)N(CCN=C=S)C(=O)c1cc2ccccc2c(-c2ccccc2Cl)n1 (single isomer, unassigned; (-)) | – | – | – | – | 3.9 nM l-1 | 6.3 nM l-1 | 2.9 nM l-1 | 10 nM l-1 | –
CCC(C)N(CCN=C=S)C(=O)c1cc2ccccc2c(-c2ccccc2Cl)n1 (stereo in doubt; 11b) | – | – | – | – | 1.6 nM l-1 | 2.9 nM l-1 | 1.2 nM l-1 | – | 3.5 nM l-1
